Results of several laboratories.
Protocols differ between the studies behind these lines.
FGFR2: Fibroblast growth factor receptor 2 (FGFR2, Homo sapiens, UniProt P21802)
FGFR2 N549H: Fibroblast growth factor receptor 2 (FGFR2, Homo sapiens, UniProt P21802, N549H)

For `CS(=O)(=O)Nc1cccc(-c2csc(NC(=O)CSc3nc4nccnc4c(=O)n3CCc3ccccc3)n2)c1`, the inhibition was -2% (FGFR2; enzyme activity; inhibitor; 10 µM).
The inhibition of `CNC(=O)c1cc2c(Oc3ccc(NC(=O)C4(C(=O)Nc5ccc(F)cc5)CC4)cc3)ccnc2cc1OC` is reported as 95% (FGFR2 N549H; enzyme activity; inhibitor; radiometric; 1 µM).
With `CN(C)C1CCN(CC#Cc2nn(C3CCCC3)c3nc(NCc4ccccc4)ncc23)C1` (stereo not drawn) the inhibition was 46% (FGFR2; enzyme activity; inhibitor; FRET; 10 µM).
For `CNc1cccc2cc(C(=O)Nc3ccc(C(=O)O)cc3)c(=O)[nH]c12`, the inhibition was 2.8% (FGFR2 N549H; enzyme activity; inhibitor; 10 µM).
`C=CC(=O)Nc1cc(Nc2nccc(Nc3cc(Cl)c(F)cc3C(C)(C)O)n2)c(OC)cc1N1CC[C@@H](N(C)C)C1` has an inhibition of 10% (FGFR2; enzyme activity; inhibitor; 1 µM).
`CSc1nc(C)c(-c2ccnc(Nc3ccc(N4CCOCC4)cc3)c2)[nH]1` gave an inhibition of 44.9% (FGFR2; cell-free assay; inhibitor; 10 µM).
The inhibition of `CC/C(=N\NC(=O)NCc1cccc(O)c1)c1ccc(O)c(C)c1O` is reported as 7.7% (FGFR2; enzyme activity; inhibitor; 0.1 µM).
For `CCN(CC)CCNC(=O)c1c(C)[nH]c(/C=C2\C(=O)Nc3ccc(F)cc32)c1C`, the inhibition was 95% (FGFR2 N549H; cell-free assay; 10 µM).
`O=C(CSc1nc2nccnc2c(=O)n1CCc1ccccc1)Nc1nccs1` has an inhibition of 3% (FGFR2; enzyme activity; inhibitor; 10 µM).
With `COc1cc2nccc(Oc3ccc(NC(=O)c4c5n(n(-c6ccc(F)cc6)c4=O)CCCC5)cc3)c2cc1OC` the inhibition was 0% (FGFR2; enzyme activity; inhibitor; 0.1 µM).
`CNC(=O)c1cc(Oc2ccc(NC(=O)Nc3ccc(Cl)c(C(F)(F)F)c3)cc2)ccn1` gave an inhibition of 100% (FGFR2 N549H; cell-free assay; 10 µM).
`COc1cc2ncnc(Nc3ccc(Oc4ccccc4)cc3C)c2cc1OC` has an inhibition of 8% (FGFR2; enzyme activity; inhibitor; 1 µM).
`CCCS(=O)(=O)Nc1ccc(F)c(C(=O)c2c[nH]c3ncc(-c4ccc(Cl)cc4)cc23)c1F` has an inhibition of less than 10% (FGFR2; enzyme activity; inhibitor; 1 µM).
The inhibition of `Cc1ccc(Nc2nccc(N(C)c3ccc4c(C)n(C)nc4c3)n2)cc1S(N)(=O)=O` is reported as 96% (FGFR2 N549H; cell-free assay; 10 µM).
`COc1cc2ncnc(Nc3ccc(Oc4ccccc4)c(C)c3C)c2cc1OC` gave an inhibition of 3% (FGFR2; enzyme activity; inhibitor; 1 µM).
